Reference: publication PMC9652097 (Computers in Biology and Medicine, 2022)

Legend:
[1] = molecular target: T1, SARS-CoV-2 M^pro (Severe acute respiratory syndrome coronavirus 2, UniProt P0DTD1); experiment: Surface plasmon resonance; type: binding
[2] = DPPH radical scavenging activity; settings: 37 °C, 30 min, 517 nm
How it was run: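 Tea leaf solvent-extract fractions (petroleum ether, ethyl acetate, methanol, dichloromethane, methanol-water), each tested at several concentrations. Samples mixed 1:1 with 200 μM DPPH in ethanol, incubated 30 min at 37 °C, A517 read. Scavenging % = (1 − [(A_sample − A_blank)/A_control]) × 100, with control = water plus DPPH and blank = sample plus ethanol. Run three times.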

[3] = molecular target: T1, SARS-CoV-2 M^pro; settings: read-out: IC50 of M^pro inhibition; beyotime enhanced inhibition kit; cited from earlier work
[4] = system: M^pro; settings: read-out: IC50 of M^pro inhibition; cited from earlier work
[5] = system: C. elegans; settings: cited from earlier work

## Oc1cc(O)c2c(c1)O[C@H](c1ccc(O)c(O)c1)[C@H](O)C2 [EC, (−)-epicatechin]
[1]
  Kd: 23.9 µM

## O=C1O[C@H]([C@@H](O)CO)C(O)=C1O [VC]
[2]
  IC50 of DPPH free radical scavenging: 1.14 µg/mL

## CC(C)=CCc1cc(/C=C2\OC(=O)C(c3cc4c(cc3O)OC(C)(C)CC4)=C2O)ccc1O [aspulvinone D]
[3]
  IC50: 10.3 ± 0.6 µM

## CC(C)(O)C1Cc2cc(/C=C3\OC(=O)C(c4cc5c(cc4O)OC(C)(C)C(O)C5)=C3O)ccc2O1 (centres unmarked) [aspulvinone M]
[3]
  IC50: 9.4 ± 0.6 µM

## O=c1c2ccccc2[se]n1-c1ccccc1 [ebselen]
[4]
  IC50: 0.04 ± 0.004 µM

## Zijuanin E
[5]
  extension of lifespan of C. elegans: 67.2%

## Zijuanin F
[5]
  extension of lifespan of C. elegans: 56.0%

## aspulvinone R
[3]
  IC50: 7.7 ± 0.6 µM
